Consider 3 compounds from ChEMBL document CHEMBL3797186, “Single Residue Substitutions That Confer Voltage-Gated Sodium Ion Channel Subtype Selectivity in the NaV1.7 Inhibitory Peptide GpTx-1” (J Med Chem, 2016).

Positions of bridges follow the written chain, without caps; N, C: chain ends. Residues, ends and D or L forms follow the SMILES beside them. Where only a bound is given, the exact number is not on record here.

The assay has as its target Sodium channel protein type 5 subunit alpha (Homo sapiens, UniProt Q14524). Briefly: Inhibition of human Nav1.5 expressed in HEK293 cells assessed as inward peak current by ion-works quattro patch clamp electrophysiology method. Format: cell-based. In short, it runs like this: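 Stable HEK293 line expressing human NaV1.5, recorded by population patch clamp on the IonWorks Quattro.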

Sequence of Sodium channel protein type 5 subunit alpha (Q14524 whole entry): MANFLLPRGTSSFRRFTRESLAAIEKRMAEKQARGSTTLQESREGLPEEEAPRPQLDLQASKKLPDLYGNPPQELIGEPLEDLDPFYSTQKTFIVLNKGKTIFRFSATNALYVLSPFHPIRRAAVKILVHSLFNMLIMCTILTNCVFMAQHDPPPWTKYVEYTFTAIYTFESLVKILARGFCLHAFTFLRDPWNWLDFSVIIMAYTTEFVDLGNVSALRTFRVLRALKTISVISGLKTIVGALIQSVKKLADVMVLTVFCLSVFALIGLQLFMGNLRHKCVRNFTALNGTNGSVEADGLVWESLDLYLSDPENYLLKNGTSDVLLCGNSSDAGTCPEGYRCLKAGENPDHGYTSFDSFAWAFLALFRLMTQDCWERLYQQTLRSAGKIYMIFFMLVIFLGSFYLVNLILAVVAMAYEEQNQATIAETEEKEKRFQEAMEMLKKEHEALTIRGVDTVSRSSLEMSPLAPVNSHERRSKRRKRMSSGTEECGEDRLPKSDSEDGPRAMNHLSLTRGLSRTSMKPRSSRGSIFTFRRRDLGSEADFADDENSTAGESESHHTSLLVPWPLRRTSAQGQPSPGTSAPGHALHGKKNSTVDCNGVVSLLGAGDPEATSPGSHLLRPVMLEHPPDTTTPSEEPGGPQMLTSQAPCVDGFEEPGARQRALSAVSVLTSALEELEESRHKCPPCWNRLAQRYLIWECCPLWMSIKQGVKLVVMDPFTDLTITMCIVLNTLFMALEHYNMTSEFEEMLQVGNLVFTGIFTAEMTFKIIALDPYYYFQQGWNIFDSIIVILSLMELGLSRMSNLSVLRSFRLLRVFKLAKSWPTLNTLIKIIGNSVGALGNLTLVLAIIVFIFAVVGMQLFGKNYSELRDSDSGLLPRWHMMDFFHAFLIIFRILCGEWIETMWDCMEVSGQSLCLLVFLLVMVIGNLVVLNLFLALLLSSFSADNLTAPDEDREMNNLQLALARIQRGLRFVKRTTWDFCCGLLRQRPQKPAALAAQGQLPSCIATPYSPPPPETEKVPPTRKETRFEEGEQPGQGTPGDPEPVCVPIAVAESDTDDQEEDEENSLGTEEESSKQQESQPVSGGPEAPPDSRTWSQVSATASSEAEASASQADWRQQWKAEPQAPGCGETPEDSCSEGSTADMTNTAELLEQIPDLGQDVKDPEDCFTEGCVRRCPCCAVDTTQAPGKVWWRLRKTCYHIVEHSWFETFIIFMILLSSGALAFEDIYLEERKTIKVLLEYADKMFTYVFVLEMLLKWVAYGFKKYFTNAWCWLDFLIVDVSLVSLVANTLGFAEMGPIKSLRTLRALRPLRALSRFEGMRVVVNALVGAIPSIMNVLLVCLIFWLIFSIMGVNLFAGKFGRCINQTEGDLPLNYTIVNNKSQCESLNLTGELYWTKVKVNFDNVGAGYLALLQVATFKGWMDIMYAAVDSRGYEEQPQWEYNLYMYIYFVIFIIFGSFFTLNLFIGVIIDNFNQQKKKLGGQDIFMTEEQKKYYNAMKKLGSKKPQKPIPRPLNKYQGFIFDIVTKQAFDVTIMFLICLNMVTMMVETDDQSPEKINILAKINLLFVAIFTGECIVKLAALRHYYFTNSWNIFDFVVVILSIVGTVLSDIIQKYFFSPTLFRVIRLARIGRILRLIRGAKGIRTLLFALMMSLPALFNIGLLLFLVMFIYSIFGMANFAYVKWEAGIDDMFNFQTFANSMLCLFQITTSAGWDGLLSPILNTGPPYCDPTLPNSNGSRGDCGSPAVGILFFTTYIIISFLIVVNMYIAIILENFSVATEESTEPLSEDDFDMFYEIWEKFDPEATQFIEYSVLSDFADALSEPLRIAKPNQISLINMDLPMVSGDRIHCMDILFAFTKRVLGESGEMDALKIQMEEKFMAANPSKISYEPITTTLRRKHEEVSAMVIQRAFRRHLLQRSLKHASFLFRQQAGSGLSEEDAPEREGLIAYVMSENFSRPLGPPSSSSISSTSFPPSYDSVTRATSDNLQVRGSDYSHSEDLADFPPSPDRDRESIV

For the compound `CSCC[C@@H]1NC(=O)[C@H](Cc2ccccc2)NC(=O)CNC(=O)[C@H](CC(C)C)NC(=O)[C@@H](NC(=O)[C@@H](N)CC(=O)O)CSSC[C@@H]2NC(=O)[C@@H]3CSSC[C@@H](C(=O)N[C@@H](CCCCN)C(=O)N[C@@H](Cc4ccc(O)cc4)C(=O)N[C@H](C(=O)N[C@@H](Cc4ccccc4)C(N)=O)C(C)C)NC(=O)[C@H](Cc4c[nH]c5ccccc45)NC(=O)[C@H](CCCCN)NC(=O)[C@H](Cc4cnc[nH]4)NC(=O)[C@H]([C@@H](C)O)NC(=O)[C@H](CCCNC(=N)N)NC(=O)[C@H](CO)NC(=O)[C@H](CSSC[C@H](NC(=O)[C@H](CCCCN)NC(=O)[C@H](CCCNC(=N)N)NC1=O)C(=O)N[C@@H](Cc1ccc(O)cc1)C(=O)N1CCC[C@H]1C(=O)N[C@@H](CC(=O)O)C(=O)N[C@@H](CC(N)=O)C(=O)N[C@@H](CC(=O)O)C(=O)N[C@@H](CCCCN)C(=O)N3)NC(=O)[C@H](C(C)C)NC(=O)[C@H](CC(C)C)NC(=O)[C@H](CC(N)=O)NC(=O)[C@@H]1CCCN1C(=O)[C@H](CCCNC(=N)N)NC2=O` (H-DCLGFMRKCYPDNDKCCRPNLVCSRTHKWCKYVF-NH2; disulfide 2-17, 9-23, 16-30), the IC50 was greater than 5 µM.
Take `CC[C@H](C)[C@@H]1NC(=O)[C@@H]2CSSC[C@@H]3NC(=O)[C@H](C(C)C)NC(=O)[C@H](CC(C)C)NC(=O)[C@H](CC(N)=O)NC(=O)[C@@H]4CCCN4C(=O)[C@H](CCCNC(=N)N)NC(=O)[C@H](CSSC[C@H](NC(=O)[C@@H](N)CC(=O)O)C(=O)N[C@@H](CC(C)C)C(=O)NCC(=O)N[C@@H](Cc4ccccc4)C(=O)N[C@@H](CCSC)C(=O)N[C@@H](CCCNC(=N)N)C(=O)N[C@@H](CCCCN)C(=O)N2)NC(=O)[C@H](CSSC[C@@H](C(=O)N[C@@H](CCCCN)C(=O)N[C@@H](CCCNC(=N)N)C(=O)N[C@H](C(=O)N[C@@H](Cc2ccccc2)C(N)=O)C(C)C)NC(=O)[C@H](Cc2c[nH]c4ccccc24)NC(=O)[C@H](CCCCN)NC(=O)[C@H](Cc2cnc[nH]2)NC(=O)[C@H]([C@@H](C)O)NC(=O)[C@H](CCCNC(=N)N)NC(=O)[C@H](CO)NC3=O)NC(=O)[C@H](CCCCN)NC(=O)[C@H](CC(=O)O)NC(=O)[C@H](CC(N)=O)NC(=O)[C@H](CC(=O)O)NC(=O)[C@@H]2CCCN2C1=O` (H-DCLGFMRKCIPDNDKCCRPNLVCSRTHKWCKRVF-NH2; disulfide 2-17, 9-23, 16-30): the IC50 is greater than 5 µM.
With `CC[C@H](C)[C@@H]1NC(=O)[C@@H]2CSSC[C@@H]3NC(=O)[C@H](C(C)C)NC(=O)[C@H](CC(C)C)NC(=O)[C@H](CC(N)=O)NC(=O)[C@@H]4CCCN4C(=O)[C@H](CCCNC(=N)N)NC(=O)[C@H](CSSC[C@H](NC(=O)[C@@H](N)CC(=O)O)C(=O)N[C@@H](CC(C)C)C(=O)N[C@@H](Cc4c[nH]c5ccccc45)C(=O)N[C@@H](Cc4ccccc4)C(=O)N[C@@H](CCSC)C(=O)N[C@@H](CCCNC(=N)N)C(=O)N[C@@H](CCCCN)C(=O)N2)NC(=O)[C@H](CSSC[C@@H](C(=O)N[C@@H](CCCCN)C(=O)N[C@@H](Cc2ccc(O)cc2)C(=O)N[C@H](C(=O)N[C@@H](Cc2ccccc2)C(N)=O)C(C)C)NC(=O)[C@H](Cc2c[nH]c4ccccc24)NC(=O)[C@H](CCCCN)NC(=O)[C@H](Cc2cnc[nH]2)NC(=O)[C@H]([C@@H](C)O)NC(=O)[C@H](CCCNC(=N)N)NC(=O)[C@H](CO)NC3=O)NC(=O)[C@H](CCCCN)NC(=O)[C@H](CC(=O)O)NC(=O)[C@H](CC(N)=O)NC(=O)[C@H](CC(=O)O)NC(=O)[C@@H]2CCCN2C1=O` (H-DCLWFMRKCIPDNDKCCRPNLVCSRTHKWCKYVF-NH2; disulfide 2-17, 9-23, 16-30), the IC50 is greater than 5 µM.
